Laboratory results reported in ChEMBL document CHEMBL4316597, “Design, Synthesis, and Biological Evaluation of Itaconic Acid Derivatives as Potential Anti-Influenza Agents” (J Med Chem, 2019).
Activity calls are given as the source filed them. The calls are words filed in the database; no cut-off is given here.

Experiments:
[1] = Selectivity ratio of CC50 for MDCK cells to EC50 for pandemic Influenza A virus A/TW/2235/09 (H1N1) SO4; format: toxicity; settings: dog, read-out: Ratio CC50/EC50
Method in brief: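 MDCK cells (2 × 10^4/well, E10, 16–24 h) infected at nine-fold TCID50 with compound for 72 h, 37 °C, 5% CO2. Cells were fixed in 4% paraformaldehyde and stained with crystal violet; EC50 is from Reed–Muench. For CC50, cells had compound alone for 72 h, then MTT 3 h, DMSO, A570, Reed–Muench. SI = CC50/EC50; three independent experiments.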

[2] = tested on: Influenza A virus; assay: Inhibition of viral protein synthesis in Influenza A virus (A/WSN/33) infected in MDCK cells assessed as effect on NS2 protein level at 10 uM measured up to 9 hrs post infection by Western blot analysis; format: functional, organism-based; settings: A/WSN/1933(H1N1)
Method in brief: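 MDCK cells (5 × 10^5/well) infected with A/WSN/33 at MOI 0.1, washed twice, then held in E0 with or without 10 μM compound. Lysed in Triton X-100/deoxycholate buffer, equal protein separated by SDS-PAGE, and immunoblotted for viral proteins with GAPDH as loading control. Time-course harvests up to 9 h pi.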

In the case of `C=C(CC(=O)Nc1ccc(F)cc1F)C(=O)Nc1ccc(F)cc1F`, the selectivity ratio [1] is reported as 36 and the inhibition [2] is reported as “inactive”.
